This is an account of results in ChEMBL document CHEMBL1268941, “Bromophenols as Candida albicans isocitrate lyase inhibitors” (Bioorg Med Chem Lett, 2010).

pIC50: −log10 of the molar value. In brackets after ≈: the same amount, converted by molar mass. Where only a bound is given, the exact number is not on record here.

Experiment [1] has as its system Staphylococcus aureus. As to the kind of experiment: Antimicrobial activity against Staphylococcus aureus ATCC 6538p after 24 hrs by broth dilution method. In kind it is functional. In short, it runs like this:
(§1)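 Test bacteria grown overnight at 37 °C in LB broth, centrifuged and washed twice in sterile distilled water. Compound stocks made in DMSO and diluted in broth. Each microtiter well received 10 µl of broth holding about 10⁵ cfu/ml of bacteria. Plates incubated 24 h at 37 °C. Read-out was the MIC.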
A general note: Broth dilution looks for growth in wells or tubes with falling amounts of substance.

For experiment [2], the system named is Aspergillus fumigatus. Put plainly: Antimicrobial activity against Aspergillus fumigatus HIC 6094 after 48 to 72 hrs by broth dilution method. In kind it is functional. In short, it runs like this:
(§2)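 For C. albicans, cells were grown 48 h at 28 °C in YPD broth (1% yeast extract, 2% peptone, 2% dextrose), centrifuged and washed twice in sterile distilled water. A. fumigatus, T. rubrum and T. mentagrophytes were grown on potato dextrose agar for 2 weeks at 28 °C. Compound stocks made in DMSO. Microtiter plates incubated 48–72 h at 28 °C. Read-out was the MIC.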

For experiment [3], the system named is Bacillus subtilis. Put plainly: Antimicrobial activity against Bacillus subtilis ATCC 6633 after 24 hrs by broth dilution method. In kind it is functional. The following applies: ATCC 6633, 24 h. In short, it runs like this:
as §1

In experiment [4] the target is Isocitrate lyase (Candida albicans, UniProt Q9P8Q7). As to the kind of experiment: Inhibition of Candida albicans ATCC 10231 isocitrate lyase.
Chain of Isocitrate lyase (Q9P8Q7 whole entry): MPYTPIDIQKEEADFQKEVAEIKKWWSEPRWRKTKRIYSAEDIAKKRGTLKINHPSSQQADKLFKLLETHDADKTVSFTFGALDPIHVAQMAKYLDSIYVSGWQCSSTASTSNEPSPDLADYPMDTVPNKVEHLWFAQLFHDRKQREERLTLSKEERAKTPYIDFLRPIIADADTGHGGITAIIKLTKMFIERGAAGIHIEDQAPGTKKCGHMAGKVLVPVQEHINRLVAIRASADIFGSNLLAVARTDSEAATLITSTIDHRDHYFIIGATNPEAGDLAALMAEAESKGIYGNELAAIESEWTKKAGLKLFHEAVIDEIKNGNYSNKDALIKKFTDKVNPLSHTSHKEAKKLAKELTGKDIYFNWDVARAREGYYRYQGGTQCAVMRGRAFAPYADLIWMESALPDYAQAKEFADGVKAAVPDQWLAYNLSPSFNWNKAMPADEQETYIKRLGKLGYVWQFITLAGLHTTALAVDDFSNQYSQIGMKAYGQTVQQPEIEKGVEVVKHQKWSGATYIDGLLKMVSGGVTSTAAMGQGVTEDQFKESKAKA
The subject of experiment [5] is Trichophyton mentagrophytes. Put plainly: Antimicrobial activity against Trichophyton mentagrophytes IFO 40996 after 48 to 72 hrs by broth dilution method. In kind it is functional. In short, it runs like this:
as §2

Experiment [6] concerns Candida albicans. As to the kind of experiment: Antimicrobial activity against Candida albicans ATCC 10231 after 48 to 72 hrs by broth dilution method. In kind it is functional. In short, it runs like this:
as §2

Experiment [7] has as its system Proteus vulgaris. Put plainly: Antimicrobial activity against Proteus vulgaris ATCC 3851 after 24 hrs by broth dilution method. In kind it is functional. The following applies: ATCC 3851, 24 h. In short, it runs like this: as §1
The test system of experiment [8] is Salmonella typhimurium. As to the kind of experiment: Antimicrobial activity against Salmonella Typhimurium ATCC 14028 after 24 hrs by broth dilution method. In kind it is functional, Salmonella enterica subsp. enterica serovar Typhimurium. The following applies: Salmonella enterica, ATCC 14028, 24 h. In short, it runs like this: as §1
For experiment [9], the system named is Trichophyton rubrum. Put plainly: Antimicrobial activity against Trichophyton rubrum IFO 9185 after 48 to 72 hrs by broth dilution method. In kind it is functional. In short, it runs like this: as §2
The test system of experiment [10] is Micrococcus luteus. Put plainly: Antimicrobial activity against Micrococcus luteus IFO 12708 after 24 hrs by broth dilution method. It is filed as functional. The following applies: IFO 12708, 24 h. In short, it runs like this: as §1

The term MIC denotes the lowest concentration found to suppress growth. High values mean a less susceptible organism, low ones a more susceptible organism. The pIC50 is −log10 of the IC50, conventionally taken in molar units. Read a low pIC50 as a high IC50. For the compound `Oc1ccc(Oc2ccc(O)c(O)c2)cc1O`, the MIC in [1] was 50 µg/mL (≈ 213 µM); in experiment [2], > 100 µg/mL; in experiment [3], > 100 µg/mL; in experiment [5], > 100 µg/mL; in experiment [6], > 100 µg/mL; in experiment [7] it was > 100 µg/mL. Besides, the MIC was 100 µg/mL (≈ 427 µM) in [8], > 100 µg/mL in [9] and 100 µg/mL (≈ 427 µM) in experiment [10]. For the same compound, the pIC50 in [4] is < 4.00.
Regarding `Oc1ccc(Oc2cc(O)c(O)cc2Br)cc1O`, the MIC in [1] was 100 µg/mL (≈ 319 µM); in experiment [2], > 100 µg/mL; in experiment [3], > 100 µg/mL; in [5], > 100 µg/mL; in [6] it was > 100 µg/mL; in [7] it was > 100 µg/mL. The MIC is 100 µg/mL (≈ 319 µM) in experiment [8], > 100 µg/mL in [9] and 100 µg/mL (≈ 319 µM) in experiment [10]. The compound further showed a pIC50 in [4] of 4.17.
As for `Oc1cc(Br)c(Oc2cc(O)c(O)cc2Br)cc1O`, the MIC in [1] is 100 µg/mL (≈ 255 µM); in experiment [2] it was > 100 µg/mL; in experiment [3], 100 µg/mL (≈ 255 µM); in experiment [5] it was > 100 µg/mL; in [6] it was > 100 µg/mL; in [7], 100 µg/mL (≈ 255 µM). Also, the minimal inhibitory concentration (MIC) is 100 µg/mL (≈ 255 µM) in [8], > 100 µg/mL in experiment [9] and 50 µg/mL (≈ 128 µM) in [10]. In [4], this compound gave a pIC50 of 4.51.
`O=C(c1ccc(O)c(O)c1)c1ccc(O)c(O)c1`: the MIC in [1], in [2], in experiment [3], in experiment [5], in [6] and in experiment [7] was > 100 µg/mL each time. For the same compound, the MIC in [8], in experiment [9] and in [10] was > 100 µg/mL in each case. Moreover, the pIC50 in experiment [4] is 4.65.
As to `O=C(c1cc(O)c(O)c(Br)c1)c1cc(O)c(O)c(Br)c1`, the MIC was > 100 µg/mL in [1]; > 100 µg/mL in experiment [2]; 100 µg/mL (≈ 248 µM) in [3]; > 100 µg/mL in experiment [5]; > 100 µg/mL in experiment [6]; > 100 µg/mL in experiment [7]. In addition, the minimum inhibitory concentration (MIC) is > 100 µg/mL in experiment [8], > 100 µg/mL in experiment [9] and 100 µg/mL (≈ 248 µM) in [10]. In experiment [4], this compound had a pIC50 of 5.05.
On to `Oc1ccc(CCc2ccc(O)c(O)c2)cc1O`, for which the MIC was 50 µg/mL (≈ 203 µM) in [1]; > 100 µg/mL in experiment [2]; 100 µg/mL (≈ 406 µM) in [3]; 100 µg/mL (≈ 406 µM) in [5]; > 100 µg/mL in [6]; 100 µg/mL (≈ 406 µM) in experiment [7]. Further, the figures for the MIC in [8], in [9] and in experiment [10] were 100 µg/mL (≈ 406 µM), > 100 µg/mL and 100 µg/mL (≈ 406 µM), respectively. Further, the pIC50 in experiment [4] is 4.23.
`Oc1cc(Br)c(CCc2cc(O)c(O)cc2Br)cc1O`: the MIC in [1] amounted to 50 µg/mL (≈ 124 µM); in [2] it was 50 µg/mL (≈ 124 µM); in experiment [3], 50 µg/mL (≈ 124 µM); in experiment [5], 100 µg/mL (≈ 247 µM); in experiment [6], 50 µg/mL (≈ 124 µM); in [7] it was 50 µg/mL (≈ 124 µM). Also, the MIC in experiment [8], in experiment [9] and in experiment [10] was 50 µg/mL (≈ 124 µM) in each case. The compound also gave a pIC50 in [4] of 4.67.
As for `Oc1ccc(COCc2ccc(O)c(O)c2)cc1O`, the MIC in [1], in experiment [2], in experiment [3], in experiment [5], in experiment [6] and in experiment [7] was > 100 µg/mL throughout. Further, the minimal inhibitory concentration (MIC) in experiment [8], in [9] and in [10] was > 100 µg/mL throughout. The pIC50 in experiment [4] is < 3.42.
On to `Oc1cc(Oc2cc(O)c(O)c(Br)c2Br)c(Br)c(Br)c1O`, for which the MIC in experiment [1] was 50 µg/mL (≈ 90.9 µM); in experiment [2], 25 µg/mL (≈ 45.5 µM); in experiment [3] it was 25 µg/mL (≈ 45.5 µM); in experiment [5] it was 25 µg/mL (≈ 45.5 µM); in [6], 25 µg/mL (≈ 45.5 µM); in [7], 25 µg/mL (≈ 45.5 µM). Further, the results for the MIC in experiment [8], in experiment [9] and in experiment [10] were 50 µg/mL (≈ 90.9 µM), 12.5 µg/mL (≈ 22.7 µM) and 50 µg/mL (≈ 90.9 µM), respectively. The compound also had a pIC50 in experiment [4] of 4.93.
For the compound `O=C(c1cc(O)c(O)c(Br)c1)c1cc(O)c(O)c(Br)c1Br`, the MIC in experiment [1] was 100 µg/mL (≈ 207 µM); in experiment [2], > 100 µg/mL; in experiment [3] it was 50 µg/mL (≈ 104 µM); in experiment [5] it was > 100 µg/mL; in experiment [6] it was 100 µg/mL (≈ 207 µM); in experiment [7] it was 100 µg/mL (≈ 207 µM). Further, the MIC in experiment [8] was 100 µg/mL (≈ 207 µM); in experiment [9], > 100 µg/mL; in [10] it was 50 µg/mL (≈ 104 µM). Moreover, the pIC50 in experiment [4] is 5.58.
On to `Oc1cc(Br)c(CCc2cc(O)c(O)c(Br)c2Br)cc1O`, for which the MIC in [1] is 100 µg/mL (≈ 207 µM); in [2] it was > 100 µg/mL; in experiment [3], 50 µg/mL (≈ 104 µM); in experiment [5], > 100 µg/mL; in [6], 100 µg/mL (≈ 207 µM); in [7], 100 µg/mL (≈ 207 µM). Further, the results for the MIC in [8], in experiment [9] and in experiment [10] were 100 µg/mL (≈ 207 µM), > 100 µg/mL and 100 µg/mL (≈ 207 µM), respectively. In addition, the pIC50 in experiment [4] was 4.83.
In the case of `Oc1cc(Br)c(COCc2cc(O)c(O)c(Br)c2Br)cc1O`, the MIC in experiment [1], in experiment [2], in experiment [3], in experiment [5], in [6] and in experiment [7] was > 100 µg/mL in each case. Moreover, the MIC in experiment [8], in experiment [9] and in experiment [10] was > 100 µg/mL throughout. The compound further showed a pIC50 in experiment [4] of 4.81.
For `Oc1cc(Cc2cc(O)c(O)c(Br)c2Br)c(Br)c(Br)c1O`, the MIC in experiment [1] stood at 25 µg/mL (≈ 45.6 µM); in [2], 0.78 µg/mL (≈ 1.42 µM); in experiment [3], 25 µg/mL (≈ 45.6 µM); in experiment [5] it was 1.56 µg/mL (≈ 2.85 µM); in experiment [6], 1.56 µg/mL (≈ 2.85 µM); in experiment [7], 50 µg/mL (≈ 91.3 µM). Also, the MIC in experiment [8] is 50 µg/mL (≈ 91.3 µM); in experiment [9] it was 1.56 µg/mL (≈ 2.85 µM); in experiment [10], 25 µg/mL (≈ 45.6 µM). The compound also showed a pIC50 in experiment [4] of 4.73.
Turning to `Oc1cc(Br)c(Cc2cc(O)c(O)cc2Br)cc1O`, the MIC in experiment [1] was 25 µg/mL (≈ 64.1 µM); in experiment [2], > 100 µg/mL; in experiment [3] it was 25 µg/mL (≈ 64.1 µM); in experiment [5], 50 µg/mL (≈ 128 µM); in experiment [6], > 100 µg/mL; in experiment [7], 25 µg/mL (≈ 64.1 µM). For the same compound, the MIC was 25 µg/mL (≈ 64.1 µM) in experiment [8], > 100 µg/mL in experiment [9] and 12.5 µg/mL (≈ 32 µM) in [10]. This compound gave a pIC50 in [4] of 4.34.
For the compound `Oc1cc(COCc2cc(O)c(O)c(Br)c2Br)c(Br)c(Br)c1O`, the MIC in experiment [1], in experiment [2], in experiment [3], in experiment [5], in experiment [6] and in experiment [7] was > 100 µg/mL each time. Also, the MIC in experiment [8], in experiment [9] and in [10] was > 100 µg/mL each time. This compound also showed a pIC50 in [4] of 4.55.
On to `C[C@@H]1[C@H](O)[C@@H](C)/C=C/C=C/C=C/C=C/C=C/C=C/C=C/[C@H](O[C@@H]2O[C@H](C)[C@@H](O)[C@H](N)[C@@H]2O)C[C@@H]2O[C@](O)(C[C@@H](O)C[C@@H](O)[C@H](O)CC[C@@H](O)C[C@@H](O)CC(=O)O[C@H]1C)C[C@H](O)[C@H]2C(=O)O` [AMPHOTERICIN B], for which the MIC in experiment [2] stood at 3.12 µg/mL (≈ 3.38 µM); in [5], 3.12 µg/mL (≈ 3.38 µM); in experiment [6] it was 6.25 µg/mL (≈ 6.76 µM); in [9], 3.12 µg/mL (≈ 3.38 µM).
Regarding `CC1(C)S[C@@H]2[C@H](NC(=O)[C@H](N)c3ccccc3)C(=O)N2[C@H]1C(=O)O` [AMPICILLIN], the MIC amounted to 1.56 µg/mL (≈ 4.46 µM) in experiment [1]; 1.56 µg/mL (≈ 4.46 µM) in experiment [3]; 3.12 µg/mL (≈ 8.93 µM) in experiment [7]; 1.56 µg/mL (≈ 4.46 µM) in experiment [8]; 3.12 µg/mL (≈ 8.93 µM) in experiment [10].
